{"source": "ChEMBL document CHEMBL4145583", "about": "“Neuroprotective Compound from an Endophytic Fungus, Colletotrichum sp. JS-0367” (J Nat Prod, 2018)", "key": {"[1]": {"target": "Mitogen-activated protein kinase 1 and 3 (ERK2 and ERK1) (Mus musculus) (UniProt P63085+Q63844)", "sequence (P63085 whole entry, looked up)": "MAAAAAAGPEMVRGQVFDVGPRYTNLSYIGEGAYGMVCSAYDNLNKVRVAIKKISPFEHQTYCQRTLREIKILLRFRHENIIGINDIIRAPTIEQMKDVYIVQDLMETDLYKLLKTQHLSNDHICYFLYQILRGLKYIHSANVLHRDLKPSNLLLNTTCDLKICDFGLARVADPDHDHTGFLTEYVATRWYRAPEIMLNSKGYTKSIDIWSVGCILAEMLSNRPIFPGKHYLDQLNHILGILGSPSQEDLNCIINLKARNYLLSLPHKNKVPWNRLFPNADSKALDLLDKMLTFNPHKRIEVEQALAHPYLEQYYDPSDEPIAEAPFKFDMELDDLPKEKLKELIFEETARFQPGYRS", "sequence (Q63844 whole entry, looked up)": "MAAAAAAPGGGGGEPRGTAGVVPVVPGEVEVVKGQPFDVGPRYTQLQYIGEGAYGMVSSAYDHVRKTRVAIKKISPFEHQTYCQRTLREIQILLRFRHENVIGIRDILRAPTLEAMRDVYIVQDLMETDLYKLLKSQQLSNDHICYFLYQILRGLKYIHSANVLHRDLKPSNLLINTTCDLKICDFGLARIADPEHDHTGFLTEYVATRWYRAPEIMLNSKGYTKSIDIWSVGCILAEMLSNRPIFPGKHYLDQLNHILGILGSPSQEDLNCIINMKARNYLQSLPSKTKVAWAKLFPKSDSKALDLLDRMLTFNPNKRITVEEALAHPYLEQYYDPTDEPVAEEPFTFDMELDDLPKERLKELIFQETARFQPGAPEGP", "assay": "Inhibition of glutamate-induced ERK1/2 phosphorylation in mouse HT22 cells at 50 to 100 uM after 8 hrs by Western blot analysis", "type": "cell-based", "method_in_brief": "(§1)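 Mouse hippocampal HT22 cells were grown in DMEM with 10% FBS and penicillin/streptomycin at 37 °C in 5% CO2. Cells were exposed to 5 mM glutamate plus 50 or 100 μM compound for 8 h, then lysed in RIPA buffer with protease inhibitors. Lysates were run on SDS-PAGE and transferred to PVDF. Membranes were blocked in 5% milk and probed for 1 h with p-/total ERK1/2, JNK, p38 and GAPDH antibodies. Chemiluminescent bands were quantified as fold of control; mean ± SEM.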"}, "HT-22 [2]": {"test_system": "HT-22", "assay": "Inhibition of glutamate-induced intracellular calcium level in mouse HT22 cells at 50 uM after 8 hrs by Flu-4 AM probe based fluorescence microscopic analysis relative to control", "type": "functional", "method_in_brief": "(§2)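 HT22 mouse hippocampal cells (DMEM, 10% FBS, penicillin/streptomycin, 37 °C, 5% CO2) were seeded at 5 × 10^4 cells/well and co-treated with 5 mM glutamate and the test agent for 8 h. They were then loaded with 2 μM Fluo-4 AM and rinsed with phenol-red-free medium. Fluorescence images were quantified as fold change versus untreated control cells (mean ± SEM).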"}, "HT-22 [3]": {"test_system": "HT-22", "assay": "Inhibition of glutamate-induced intracellular ROS generation in mouse HT22 cells at 50 to 100 uM after 8 hrs by DCF-DA probe based fluorescence microscopic analysis", "type": "functional, cell-based", "method_in_brief": "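HT22 cells were seeded at 1 × 10^4 per well in DMEM/10% FBS at 37 °C, 5% CO2. They were exposed to 5 mM glutamate with or without compound for 8 h, loaded with 10 μM DCF-DA for 30 min and washed three times with PBS. DCF fluorescence was read at ex 495/em 517 nm on a plate reader and expressed against control; images were taken by fluorescence microscopy. Mean ± SEM.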"}, "[4]": {"assay": "Antioxidant activity assessed as DPPH radical scavenging activity", "type": "functional"}, "HT-22 [5]": {"test_system": "HT-22", "assay": "Neuroprotective activity against glutamate-induced neuronal cell death in mouse HT22 cells assessed as increase in cell viability after 24 hrs by Ez-CyTox reagent based assay", "type": "functional", "method_in_brief": "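HT22 cells (DMEM/10% FBS, 37 °C, 5% CO2) were plated at 1 × 10^4 per well and left to adhere for 24 h. Glutamate (5 mM final) was added together with compounds for 24 h. EZ-Cytox reagent was applied for 30 min and absorbance read at 450 nm. Viability is given as % of untreated live control; mean ± SEM.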"}, "HT-22 [6]": {"test_system": "HT-22", "assay": "Neuroprotective activity against glutamate-induced apoptotic cell death in mouse HT22 cells at 50 to 100 uM after 10 hrs by Alexa fluor-488 annexin V/PI staining based cytometric analysis", "type": "functional", "method_in_brief": "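HT22 cells were seeded at 2 × 10^5 per well and treated with 5 mM glutamate and 50 or 100 μM compound for 10 h. Cells were harvested, washed in PBS, and equal numbers were labelled with Alexa Fluor 488 annexin V in binding buffer for 20 min, then with propidium iodide. Cells were counted by image-based cytometry as % annexin V-positive; mean ± SEM.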"}, "Mus musculus": {"species_on_record": "Mus musculus", "assay": "Inhibition of glutamate-induced JNK phosphorylation in mouse HT22 cells at 50 to 100 uM after 8 hrs by Western blot analysis", "type": "cell-based", "method_in_brief": "as §1"}, "[7]": {"target": "MAP kinase p38 (Mus musculus) (UniProt P47811+O08911+Q9WUI1+Q9Z1B7)", "assay": "Inhibition of glutamate-induced p38 phosphorylation in mouse HT22 cells at 50 to 100 uM after 8 hrs by Western blot analysis", "type": "cell-based", "method_in_brief": "as §1"}, "HT-22 [8]": {"test_system": "HT-22", "assay": "Inhibition of glutamate-induced intracellular calcium level in mouse HT22 cells at 100 uM after 8 hrs by Flu-4 AM probe based fluorescence microscopic analysis relative to control", "type": "functional", "method_in_brief": "as §2"}, "HT-22 [9]": {"test_system": "HT-22", "assay": "Neuroprotective activity against glutamate-induced neuronal cell death in mouse HT22 cells assessed as increase in cell viability at 50 to 100 uM after 24 hrs by microscopy", "type": "functional, cell-based"}, "[10]": {"assay": "Antioxidant activity assessed as DPPH radical scavenging activity at 100 uM", "type": "functional"}}, "note": "The source made the active and inactive calls. The rule behind the calls is not given here."}
{"compound": "COc1cc(C)cc2c1C(=O)c1c(cc(O)c(O)c1O)C2=O", "values": [{"measurement": "inhibition", "setting": "[1]", "value": "Active"}, {"measurement": "fold change (FC)", "setting": "HT-22 [2]", "value": 1.4}, {"measurement": "inhibition", "setting": "HT-22 [3]", "value": "Active"}, {"measurement": "Activity", "setting": "[4]", "value": "Dose-dependent effect"}, {"measurement": "IC50", "setting": "[4]", "value": 42.2, "unit": "µM"}, {"measurement": "Activity", "setting": "HT-22 [5]", "value": "Dose-dependent effect"}, {"measurement": "Activity", "setting": "HT-22 [6]", "value": "Active"}, {"measurement": "inhibition", "setting": "Mus musculus", "value": "Active"}, {"measurement": "inhibition", "setting": "[7]", "value": "Active"}, {"measurement": "fold change (FC)", "setting": "HT-22 [8]", "value": 0.98}, {"measurement": "Activity", "setting": "HT-22 [9]", "value": "Active"}, {"measurement": "Activity", "setting": "[10]", "value": 70, "unit": "%"}]}
